Experiments:
[1] = system: CCRF-CEM; assay: Inhibition of DNA synthesis in human CCRF-CEM assessed as assessed as BrdU incorporation at 5 x GIC50 after 24 by flow cytometry; assay type: functional; parameters: scale not given: the % may be the effect or the level left
Method in brief: (§1)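 Culture as for cell cycle work (CCRF-CEM, 24 h, 1× or 5× GIC₅₀). Pulse with 10 μM BrdU for 30 min before harvest. Fixed in 70% ethanol, DNA denatured in 2 M HCl, neutralized with 0.1 M borax. Stained with anti-BrdU and FITC secondary, plus PI 0.1 mg/mL and RNase A. BrdU+ cells counted by flow cytometry.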

[2] = Cytostatic activity against human Hs578 cells after 5 days by SRB assay; assay type: functional; settings: Hs578, 120 h
Method in brief: (§2)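 Cells seeded in RPMI (colon, breast, lung lines), MEM (Du145) or F12K (PC3) with 10% FBS, 37 °C overnight. Day-zero plates fixed with cold 10% TCA. Compounds added as 5-fold serial dilutions for 5 days. Fixed, stained with 0.057% SRB in 1% acetic acid, dye solubilized in 10 mM Tris pH 10.5, A500 read. Growth % corrected for day-0 OD; GIC₅₀ from sigmoidal fit.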

[3] = system: CCRF-CEM; assay: Cell cycle arrest in human CCRF-CEM assessed as accumulation at G2/M phase at 5 x GIC50 after 24 hrs by flow cytometry; assay type: functional
Method in brief: (§3)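 Subconfluent CCRF-CEM (5 × 10⁵ cells/mL, RPMI 1640 + 10% FCS, 37 °C CO₂) exposed 24 h at 1× or 5× GIC₅₀, vehicle controls alongside. Cells fixed overnight in 70% ethanol at -20 °C, hypotonic citrate wash, RNase 50 μg/mL, propidium iodide stain, 488 nm flow cytometry. Sub-G1 = particles with PI content below G0/G1 cells. Reported as % of total cells.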

[4] = Cytotoxicity against human HeLaS3 cells after 3 days by XTT assay; assay type: functional, cell-based; settings: HeLa S3, 72 h
[5] = system: PC-3; assay: Cytotoxicity against human PC3 cells after 5 days by SRB assay; assay type: functional; settings: PC-3, 120 h; method in brief: as §2
[6] = system: HL-60; assay: Cytotoxicity against human HL60 cells after 3 days by XTT assay; assay type: functional, cell-based; settings: HL-60, 72 h
Method in brief: (§4)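 Cell viability of CCRF-CEM, HL60 and HeLa cells measured by XTT assay after 72 h incubation with compounds. IC₅₀ taken as mean of 2–4 independent experiments.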

[7] = system: HCT-116; assay: Cytostatic activity against human HCT116 cells after 5 days by SRB assay; assay type: functional; settings: HCT-116, 120 h; method in brief: as §2
[8] = system: NCI-H23; assay: Cytotoxicity against human NCI-H23 cells after 5 days by SRB assay; assay type: functional; settings: NCI-H23, 120 h; method in brief: as §2
[9] = system: CCRF-CEM; assay: Cell cycle arrest in human CCRF-CEM assessed as accumulation at G2/M phase at 1 x GIC50 after 24 hrs by flow cytometry; assay type: functional; method in brief: as §3
[10] = system: CCRF-CEM; assay: Cytotoxicity against human CCRF-CEM cells after 3 days by XTT assay; assay type: functional, cell-based; settings: 72 h; method in brief: as §4
[11] = system: A549; assay: Cytostatic activity against human A549 cells after 5 days by SRB assay; assay type: functional; settings: A549, 120 h; method in brief: as §2
[12] = system: CCRF-CEM; assay: Cell cycle arrest in human CCRF-CEM assessed as accumulation at subG1 phase at 1 x GIC50 after 24 hrs by flow cytometry; assay type: functional; method in brief: as §3
[13] = system: CCRF-CEM; assay: Cell cycle arrest in human CCRF-CEM assessed as accumulation at G1 phase at 5 x GIC50 after 24 hrs by flow cytometry; assay type: functional; method in brief: as §3
[14] = system: CCRF-CEM; assay: Inhibition of RNA synthesis in human CCRF-CEM assessed as assessed as BrdU incorporation at 1 x GIC50 after 24 by flow cytometry; assay type: functional; parameters: scale not given: the % may be the effect or the level left
Method in brief: (§5)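 CCRF-CEM culture as for cell cycle (24 h, 1× or 5× GIC₅₀). Cells pulsed 30 min with 1 mM bromouridine before harvest. Fixed in 1% paraformaldehyde/0.05% NP-40. Stained with anti-BrdU antibody cross-reacting with BrU, then FITC secondary, PI and RNase A. BrU+ cells quantified by 488 nm flow cytometry.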

[15] = system: BT-549; assay: Cytotoxicity against human BT549 cells after 5 days by SRB assay; assay type: functional; settings: BT-549, 120 h; method in brief: as §2
[16] = system: CCRF-CEM; assay: Antimitotic activity in human CCRF-CEM cells assessed as decrease in mitotic histone H3 at 1 x GIC50; assay type: functional; parameters: scale not given: the % may be the effect or the level left
Method in brief: (§6)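 CCRF-CEM cells seeded subconfluent at 5 × 10⁵ cells/mL in RPMI 1640 with 10% FCS, 10 mM glutamine, penicillin/streptomycin, 37 °C humidified CO₂. Exposed 24 h at 1× or 5× GIC₅₀; vehicle controls harvested at 24 h. Ethanol-fixed cells labelled with anti-phospho-histone H3 Ser10 and mitotic cells counted by flow cytometry as % of total population.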

[17] = system: CCRF-CEM; assay: Cell cycle arrest in human CCRF-CEM assessed as accumulation at S phase at 1 x GIC50 after 24 hrs by flow cytometry; assay type: functional; method in brief: as §3
[18] = system: CCRF-CEM; assay: Cell cycle arrest in human CCRF-CEM assessed as accumulation at subG1 phase at 5 x GIC50 after 24 hrs by flow cytometry; assay type: functional; method in brief: as §3
[19] = system: DU-145; assay: Cytostatic activity against human DU145 cells after 5 days by SRB assay; assay type: functional; settings: DU-145, 120 h; method in brief: as §2
[20] = system: CCRF-CEM; assay: Inhibition of DNA synthesis in human CCRF-CEM assessed as assessed as BrdU incorporation at 1 x GIC50 after 24 by flow cytometry; assay type: functional; parameters: scale not given: the % may be the effect or the level left; method in brief: as §1
[21] = system: HCT-15; assay: Cytotoxicity against human HCT15 cells after 5 days by SRB assay; assay type: functional; settings: HCT-15, 120 h; method in brief: as §2
[22] = system: CCRF-CEM; assay: Cell cycle arrest in human CCRF-CEM assessed as accumulation at S phase at 5 x GIC50 after 24 hrs by flow cytometry; assay type: functional; method in brief: as §3
[23] = system: CCRF-CEM; assay: Cell cycle arrest in human CCRF-CEM assessed as accumulation at G1 phase at 1 x GIC50 after 24 hrs by flow cytometry; assay type: functional; method in brief: as §3
[24] = system: CCRF-CEM; assay: Inhibition of RNA synthesis in human CCRF-CEM assessed as assessed as BrdU incorporation at 5 x GIC50 after 24 by flow cytometry; assay type: functional; parameters: scale not given: the % may be the effect or the level left; method in brief: as §5
[25] = system: CCRF-CEM; assay: Antimitotic activity in human CCRF-CEM cells assessed as decrease in mitotic histone H3 at 5 x GIC50; assay type: functional; parameters: scale not given: the % may be the effect or the level left; method in brief: as §6
[26] = system: DU-145; assay: Cellular uptake ion human DU145 cells measured per million cells after 6 hrs; assay type: functional
Method in brief: (§7)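 Du145 cells incubated with 10 μM compound for 6 or 24 h, PBS-washed, trypsinized, pelleted, spun through Nyosil M25 oil. Extracts analysed by LC/MS/MS for parent nucleoside, monophosphate and triphosphate. Standards and QC samples prepared in untreated-cell extracts. Expressed as pmol per million cells.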

[27] = system: DU-145; assay: Cellular uptake ion human DU145 cells measured per million cells after 24 hrs; assay type: functional; method in brief: as §7
[28] = system: DU-145; assay: Cellular uptake ion human DU145 cells assessed as triphosphate level measured per million cells after 24 hrs
[29] = system: CCRF-CEM; assay: Inhibition of DNA synthesis in human CCRF-CEM assessed as assessed as BrdU incorporation after 24 by flow cytometry; assay type: functional
[30] = system: DU-145; assay: Cellular uptake ion human DU145 cells assessed as monophosphate level measured per million cells after 6 hrs; assay type: functional; method in brief: as §7
[31] = system: DU-145; assay: Cellular uptake ion human DU145 cells assessed as monophosphate level measured per million cells after 24 hrs; assay type: functional; method in brief: as §7
[32] = system: DU-145; assay: Cellular uptake ion human DU145 cells assessed as triphosphate level measured per million cells after 6 hrs
[33] = system: CCRF-CEM; assay: Inhibition of RNA synthesis in human CCRF-CEM assessed as assessed as BrdU incorporation after 24 by flow cytometry; assay type: functional

Row | GI50 [7] [µM] | GI50 [11] [µM] | GI50 [19] [µM] | SMILES | Activity [1] [%] | GI50 [2] [µM] | Activity [3] [%] | IC50 [4] [µM] | GI50 [5] [µM] | IC50 [6] [µM] | GI50 [8] [µM] | Activity [9] [%] | IC50 [10] [µM] | Activity [12] [%] | Activity [13] [%] | Activity [14] [%] | GI50 [15] [µM] | Activity [16] [%] | Activity [17] [%] | Activity [18] [%] | Activity [20] [%] | further results
1 | 0.009 | 0.061 | 0.009 | OC[C@H]1O[C@@H](n2cc(F)c3c(-c4cccs4)ncnc32)[C@H](O)[C@@H]1O | 47 | 0.13 | 9.1 | 4.3 | 0.09 | 4.3 | 1.5 | 9.3 | 0.27 | 17.1 | 40.4 | 28.4 | 0.081 | 0.85 | 46.7 | 43.4 | 56.2 | GI50 [21]: 0.018 µM; Activity [22]: 50.5%; Activity [23]: 43.9%; Activity [24]: 5.7%; Activity [25]: 0.47%
2 | 0.092 | 0.073 | 0.036 | OC[C@H]1O[C@@H](n2ccc3c(-c4ccoc4)ncnc32)[C@H](O)[C@@H]1O | 28.9 | 0.26 | 5.9 | 4.6 | 0.096 | 1.5 | 0.28 | 7.1 | 1.9 | 39.8 | 54.4 | 14 | 0.035 | 0.84 | 37.3 | 61.2 | 44.6 | GI50 [21]: 0.086 µM; Activity [22]: 39.7%; Activity [23]: 55.6%; Activity [24]: 7.2%; Activity [25]: 0.39%
3 | 0.078 | 0.088 | 0.007 | OC[C@H]1O[C@@H](n2ccc3c(-c4ccco4)ncnc32)[C@H](O)[C@@H]1O | 31.3 | 0.049 | 6.8 | 0.77 | 0.014 | 0.81 | 0.13 | 12.9 | 0.31 | 16.5 | 46.7 | 28.7 | 0.012 | 1.21 | 42.2 | 60.2 | 54.3 | Activity [26]: 950 pmol; Activity [27]: 207 pmol; triphosphate (NTP) level [28]: 109 pmol; inhibition (INH) [29]: 31.33%; Activity [30]: 4124 pmol; GI50 [21]: 0.02 µM; Activity [22]: 44.6%; Activity [23]: 44.9%; Activity [31]: 6842 pmol; triphosphate (NTP) level [32]: 88.4 pmol; Activity [24]: 4.7%; Activity [25]: 0.48%; inhibition (INH) [33]: 4.7%
